# TRPC4 agonist: opens the mouse TRPC4 cation channel. Q9QUQ5. HEK293 TRPC4beta/mu-opioid, Fluo4 calcium fluorescence; stronger effect = higher value. B-score at 10 µM. 310,000 tested, 0.49% active. AID 2237;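 active = B-score above 5 SD of library B-scores, and initial fluorescence ratio not above library mean plus 5 SD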;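 note: positive B-score marks a calcium rise read as TRPC4 activation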
# Target sequence (Q9QUQ5 whole entry, looked up): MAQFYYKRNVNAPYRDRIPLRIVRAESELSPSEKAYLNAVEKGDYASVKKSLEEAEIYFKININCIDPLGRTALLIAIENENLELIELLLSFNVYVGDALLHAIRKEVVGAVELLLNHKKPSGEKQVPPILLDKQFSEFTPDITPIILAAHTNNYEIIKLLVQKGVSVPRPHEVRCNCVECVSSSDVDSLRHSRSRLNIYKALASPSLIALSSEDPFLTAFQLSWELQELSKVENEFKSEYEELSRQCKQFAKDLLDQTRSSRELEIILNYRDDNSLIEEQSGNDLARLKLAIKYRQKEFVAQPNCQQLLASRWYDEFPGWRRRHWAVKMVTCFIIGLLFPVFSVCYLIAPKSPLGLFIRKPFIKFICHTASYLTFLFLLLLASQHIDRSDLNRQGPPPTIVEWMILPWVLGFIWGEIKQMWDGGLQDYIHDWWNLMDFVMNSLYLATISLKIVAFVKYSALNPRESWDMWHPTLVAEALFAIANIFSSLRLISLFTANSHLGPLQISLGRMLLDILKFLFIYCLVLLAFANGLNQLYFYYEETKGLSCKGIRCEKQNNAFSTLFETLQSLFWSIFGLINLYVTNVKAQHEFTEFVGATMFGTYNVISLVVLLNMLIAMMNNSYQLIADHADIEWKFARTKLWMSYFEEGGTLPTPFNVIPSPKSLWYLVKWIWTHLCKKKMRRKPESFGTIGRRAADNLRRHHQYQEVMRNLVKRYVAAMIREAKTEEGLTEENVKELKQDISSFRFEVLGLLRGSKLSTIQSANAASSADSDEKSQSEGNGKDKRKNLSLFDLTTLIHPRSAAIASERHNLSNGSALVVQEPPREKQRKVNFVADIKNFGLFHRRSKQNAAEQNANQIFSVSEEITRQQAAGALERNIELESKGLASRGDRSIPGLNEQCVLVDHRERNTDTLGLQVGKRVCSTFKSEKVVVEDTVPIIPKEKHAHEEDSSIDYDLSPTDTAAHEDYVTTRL
#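 Material: TRPC4beta and mu-opioid receptor HEK293 stable cells | Incubation: 45 min room-temperature Fluo4 loading, 110 s read | Detection: Kinetic Fluo4 calcium fluorescence | Measure: Integrated baseline-normalised fluorescence ratio, converted to per-well B score | Benchmarks: Low control buffer alone, high control maximal DAMGO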
# TRPC6 act: activators of mouse TRPC6 channel | AID 2550 | HEK293-TRPC6 membrane potential dye fluorescence; stronger effect = higher value | Q61143 | B-score at 10 µM | 310,000 tested, 0.13% active;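 active = B-score of the integrated fluorescence ratio above library mean plus 3 SD, and starting fluorescence ratio within library mean plus 5 SD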;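 note: higher score means more depolarization so channel activation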
# TRPC6 inh: mouse TRPC6 channel inhibition | 310,000 tested, 1.1% active | HEK293-TRPC6, membrane potential dye, ACh-evoked depolarization; stronger effect = lower value | B-score at 10 µM;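 active = B-score under library mean minus 3 SD, initial fluorescence not abnormally high, positive integrated signal ratio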;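 note: B-score derived from integrated fluorescence ratio over the kinetic read; more negative B-score means stronger inhibition of depolarization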
# TRPC4 inh: TRPC4 (mouse) channel inhibition | Q9QUQ5 | HEK293 TRPC4beta/mu-opioid, DAMGO-evoked Fluo4 calcium flux; stronger effect = lower value | B-score at 10 µM | 300,000 tested, 0.39% active | AID 2247;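 active = B-score over 3 SD under the library average, no early fluorescence shift, positive overall ratio signal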
#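 System: stable TRPC4beta/mu-opioid receptor HEK293 cells; Dosing: single-point compound dosing; Measured by: Fluo4 Ca2+ flux fluorescence; Read-out basis: per-well B score of integrated baseline-normalized Fluo4 ratio.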
# CR mimetic SO: lowers age-related superoxide in aged yeast cells | S. cerevisiae aged cells, superoxide DHE fluorescence; stronger effect = lower value | superoxide response (% of plate mean), % at 10 µM | 330,000 tested, 0.18% active;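 active = superoxide response under a set limit, about three screen SD below normal, cut at about 65% in these data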;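 note: yeast aged for seven days with compound at 30 °C before DHE staining; 100% = average MFI of all compound-treated wells on the plate with controls excluded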
# TRPC4 potent: TRPC4 (mouse) allosteric potentiation; 310,000 tested, 0.42% active; Q9QUQ5; B-score at 10 µM; HEK293 TRPC4beta/mu-opioid, DAMGO EC20, Fluo-4 Ca2+ flux; stronger effect = higher value;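 active = B-score of calcium response area above 5 SD of library B-scores, with initial fluorescence ratio within 5 SD of library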;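 note: B-score of integrated fluorescence ratio over time as area under calcium response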
# TRPC4 spec 2: mouse TRPC4 off-target activity of TRPC6 inhibitors, second screen; shares compounds with TRPC6 inh; HEK293 TRPC4/MOR, membrane potential dye fluorescence; channel activated by saturating DAMGO dose; inhibition, % at 10 µM; 920 tested, 42% active; AID 2776;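 active = compounds whose fluorescence signal differed from control wells by over 3 SD, either direction, in both duplicate plates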
# TRPC4 spec: selectivity of TRPC6 inhibitors: effect on mouse TRPC4; shares compounds with TRPC6 inh; HEK293 TRPC4/mu-opioid, membrane potential fluorescence; activity change, negative = inhibition, % at 10 µM; 920 tested, 61% active; AID 2777;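 active = rise or fall in signal beyond 3 SD of buffer-only wells in both replicate plates, either sign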;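 note: integrated kinetic ratio of fluorescence range over baseline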
# HEK293 MPD ctr 2-1: second counter-screen for TRPC6 inhibitors: parental HEK293 cells; shares compounds with TRPC6 inh; 920 tested, 31% active; parental HEK293 membrane potential dye fluorescence; maximal acetylcholine challenge after compound addition; AID 2779; signal change vs control, % at 10 µM;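 active = membrane potential signal moving either way by over 3 SD of the maximum-effect control, in both duplicate plates, meaning non-specific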
# HEK293 MPD ctr-1: checks TRPC6 inhibitor effects in parental HEK293 cells; shares compounds with TRPC6 inh; parental HEK293 membrane potential dye fluorescence; membrane potential signal change, % at 10 µM; 920 tested, 60% active; AID 2780;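 active = membrane potential signal shifting up or down by more than 3 SD of buffer-only wells, on both duplicate plates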
# HEK293 MPD ctr-2: counter-screen for TRPC6 modulators: effect in parental HEK293 cells | membrane potential dye fluorescence | shares compounds with TRPC6 inh | 2,400 tested, 51% active | membrane potential signal change, % at 10 µM;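 active = membrane potential signal moves up or down beyond 5 SD from buffer-only wells, on both duplicate plates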
# HEK293 MPD ctr 2-2: second check of TRPC6 modulator effects in parental HEK293 cells; shares compounds with TRPC6 inh; membrane potential dye fluorescence; after compound, maximal acetylcholine stimulation; inhibition, % at 10 µM; 2,400 tested, 14% active;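 active = membrane potential signal drops by more than 5 SD from the mean control signal, in both duplicate plates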;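 note: plate controls were acetylcholine ECmax control wells for no effect and buffer only wells for full effect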
# TRPC4/MOR mod: selectivity of TRPC6 modulators against mouse TRPC4; shares compounds with TRPC6 inh; HEK293 TRPC4/mu-opioid, membrane potential fluorescence; 2,400 tested, 69% active; AID 488927; percent change from control (negative = decrease, positive = increase), % at 10 µM;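 active = membrane potential signal moved up or down beyond 5 SD of buffer control wells, in both duplicate plates, actives on both sides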;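 note: plate controls were assay buffer wells for no effect and DAMGO maximal-effect wells for full effect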
# TRPC4/MOR inh 2: mouse TRPC4 off-target activity of TRPC6 modulators, second screen; 2,400 tested, 55% active; HEK293 TRPC4/mu-opioid, membrane potential dye fluorescence; stimulated with maximal-effect DAMGO; shares compounds with TRPC6 inh; inhibition, % at 10 µM; AID 488928;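 active = drop in membrane potential signal beyond 5 SD of the control wells in both duplicate plates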;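 note: TRPC4 counter screen for TRPC6 hits run under conditions tuned for TRPC6 not TRPC4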
# TRPC6 inh conf: mouse TRPC6 inhibitor confirmation. shares compounds with TRPC6 inh. HEK293-TRPC6, membrane potential dye, ACh-evoked depolarization. inhibition, % at 10 µM. 3,300 tested, 43% active;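 active = fluorescence ratio falls more than 5 SD below the full-stimulation control mean, in both duplicate runs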;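 note: integrated fluorescence ratio of peak minus minimum over baseline after agonist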
# TRPC6 act conf: confirmation of mouse TRPC6 activators; shares compounds with TRPC6 inh; HEK293-TRPC6 membrane potential dye fluorescence, FDSS; activation, % at 10 µM; 2,800 tested, 11% active; AID 488961;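 active = ratio signal rise beyond 5 SD above unstimulated control wells' mean, seen in both duplicate runs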;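 note: plate controls were buffer EC0 wells for no effect and acetylcholine ECmax response for full effect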
# * hit, by the source's call; i = inactive; · = no result shown. Sampled rows, rich in hits. Any-hit rate of the full collection: about 2.3%.
SMILES,TRPC4 agonist,TRPC6 act,TRPC6 inh,TRPC4 inh,CR mimetic SO,TRPC4 potent,HEK293 MPD ctr-2,HEK293 MPD ctr 2-2,TRPC4/MOR mod,TRPC4/MOR inh 2,TRPC6 inh conf,TRPC6 act conf,others
OCc1cc(Br)ccc1OCc1nc2ccccc2s1,i,i,i,i,90,i,·,·,·,·,·,·,
CN(C)C(CNC(=O)CCOc1ccccc1)c1ccco1 (stereo not given),i,i,i,·,98,i,·,·,·,·,·,·,
COc1cccc(NC(=S)N(CCCN2CCCC2)Cc2cccn2Cc2ccc(Cl)cc2)c1,i,i,-5.3*,i,97,i,i,i,i,62%*,48%*,i,
CC1(C(=O)NNC(=O)c2ccc([N+](=O)[O-])cc2)CC1(Br)Br (stereo not given),i,i,i,i,118,i,·,·,·,·,·,·,
COc1cc([N+](=O)[O-])ccc1-c1ccc(/C=N\n2cnnc2)o1,i,i,-9.3*,i,98,i,i,i,-61%*,39%*,i,i,
Cc1ccc(S(=O)(=O)Nc2ccc3c(c2)nc(CCN2CCCCC2)n3C)cc1,i,i,i,i,104,i,·,·,·,·,·,·,
N#CCCN(CCN1CCCC1)S(=O)(=O)c1ccc(-c2ccc([N+](=O)[O-])cc2)cc1,i,i,-7.8*,i,110,i,·,·,·,·,88%*,i,TRPC4 spec 2=32%*;TRPC4 spec=-27%*;HEK293 MPD ctr 2-1=30%*;HEK293 MPD ctr-1=-268%*
COc1ccc(N2CCN(CC(=O)c3ccccc3)CC2)cc1,i,i,i,i,90,i,·,·,·,·,·,·,
CN(C)CCN(C(=O)c1ccco1)c1nc2cc3c(cc2s1)OCCO3,i,i,-5.3*,i,111,i,-136%*,i,-40%*,88%*,60%*,i,
Cc1ccc(C(=O)NC(=S)Nc2ccc(CN3CCCCC3)cc2)c(C)c1,i,i,-6.3*,i,97,i,i,i,i,68%*,40%*,·,
COc1ccc(CN=CC2=C(O)CNC2=O)cc1,i,i,i,i,114,i,·,·,·,·,·,·,
O=S(=O)(c1ccc(Cl)c(NC(=S)N/N=C/c2ccc(O)cc2)c1)N1CCOCC1,i,i,-9.1*,i,103,i,i,i,i,i,i,i,
C=CCN1C=CC=C/C1=C1\SC(=S)N(C)C1=O,i,i,-5.1*,i,98,i,i,i,i,i,i,i,
COc1cccc(Cl)c1NC(=O)N1CCN(c2cc(C)nc3ccccc23)CC1,i,i,-9.7*,i,97,i,-146%*,i,-38%*,74%*,48%*,i,
Cc1cc(C)n(-c2nc(NCc3cccnc3)c3c4c(sc3n2)COC(C)(C)C4)n1,i,i,-7.4*,i,110,i,·,·,·,·,i,i,TRPC4 spec 2=i;TRPC4 spec=i;HEK293 MPD ctr 2-1=i;HEK293 MPD ctr-1=i
Cc1ccccc1OCCCCCNCCO,i,i,i,i,·,i,·,·,·,·,·,·,
CCc1c(O)nc(SCC(=O)N(CC)CC)[nH]c1=O,i,i,i,i,108,i,·,·,·,·,·,·,
O=C(NCc1cccnc1)/C(=C/c1ccc(Cl)cc1)NC(=O)c1ccccc1,i,i,-5.6*,i,93,i,i,i,i,i,i,i,
CC(NC(=O)c1ccc(F)cc1)c1ccc2c(c1)CCCC2 (stereo not given),i,i,-6.1*,i,100,i,i,i,i,i,i,i,
CC(OC(=O)Cc1n[nH]c(=O)c2ccccc12)C(=O)Nc1ccccc1[N+](=O)[O-] (stereo not given),i,i,i,i,107,i,·,·,·,·,·,·,
O=C(O)c1ccc(COc2ccc(Cl)cc2)o1,i,i,i,i,110,i,·,·,·,·,·,·,
Cc1cnc(C(=O)OCC(=O)Nc2cccc3ccccc23)cn1,·,·,·,·,93,·,·,·,·,·,·,·,
CC(=O)c1ccccc1NC(=O)CCN1C(=O)C2CCCCC2C1=O (stereo not given),·,·,·,·,97,·,·,·,·,·,·,·,
CCOc1ccc(CCNC(=O)COC(=O)c2cccnc2Cl)cc1OCC,i,i,i,i,96,i,·,·,·,·,·,·,
O=Cc1cn(-c2ccccc2)nc1-c1ccccc1,i,i,i,i,91,i,·,·,·,·,·,·,

# Source: PubChem
